Most compounds without a hit are left out; they make up all but 3.5% or so of the library.
MrgX1 antagonist – human MrgX1 receptor antagonism, primary screen; Q96LB2; MRGX1-HEK293 calcium flux, Fluo-4, BAM8-22 antagonism; stronger effect = lower value; B-score at 10 µM; hit rate 1.3% among 310,000; AID 588676;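 active means calcium-response B-score plate-corrected more than 3 library SD below zero, starting fluorescence within 5 deviations, no agonist response on first addition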;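 further: peak minus trough fluorescence over baseline after final BAM8-22 challenge near maximal dose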
Target sequence (Q96LB2 whole entry, looked up): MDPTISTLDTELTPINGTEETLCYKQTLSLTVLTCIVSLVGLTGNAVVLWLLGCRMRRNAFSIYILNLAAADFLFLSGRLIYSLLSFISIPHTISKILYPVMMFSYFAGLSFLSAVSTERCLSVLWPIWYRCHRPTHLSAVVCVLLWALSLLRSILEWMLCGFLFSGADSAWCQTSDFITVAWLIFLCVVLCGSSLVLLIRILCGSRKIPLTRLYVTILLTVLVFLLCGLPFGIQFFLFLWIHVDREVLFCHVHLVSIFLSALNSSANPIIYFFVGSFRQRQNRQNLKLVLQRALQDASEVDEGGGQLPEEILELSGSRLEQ
RGS4 inh – inhibitors of human RGS4; P49798; HEK293 M3R/RGS4 inducible, Fluo-4 calcium flux; stronger effect = higher value; triggered by carbachol at its EC20; B-score at 10 µM; hit rate 0.45% among 310,000; AID 463165;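 active means B-score, a plate-corrected calcium signal, over three deviations above library mean, with baseline fluorescence within five deviations of library mean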;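 further: RGS4 expression induced by doxycycline in cells with stable M3 receptor; B-score is computed from the integrated fluorescence ratio over baseline after carbachol; higher B-score means a larger calcium signal and so more RGS4 inhibition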
Target sequence (P49798 whole entry, looked up): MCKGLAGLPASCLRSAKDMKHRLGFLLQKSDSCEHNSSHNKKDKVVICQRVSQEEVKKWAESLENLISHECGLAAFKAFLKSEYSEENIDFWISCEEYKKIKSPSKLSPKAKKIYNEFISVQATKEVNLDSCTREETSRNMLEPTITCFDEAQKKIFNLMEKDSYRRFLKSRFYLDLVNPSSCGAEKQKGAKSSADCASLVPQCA
MrgX1 allo act – human MrgX1 positive allosteric modulation, primary screen; MrgX1-HEK293, Fluo-4 calcium flux, FDSS; stronger effect = higher value; B-score at 10 µM; hit rate 0.63% among 310,000;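 active means plate-corrected calcium response at least 3 library SD above typical, normal starting fluorescence, not activating the receptor alone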;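 further: compound read alongside a low EC10 to EC30 dose of BAM8-22 agonist; peak minus trough fluorescence over baseline measured at the second addition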
MrgX1 agonist – agonists of human MrgX1 receptor; B-score at 10 µM; MrgX1-HEK293 cells, Fluo-4 calcium fluorescence, agonist mode; stronger effect = higher value; AID 588627; hit rate 0.44% among 310,000; Q96LB2;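 active means calcium response B-score plate-corrected fluorescence ratio at least 3 library SD, with starting fluorescence B-score inside 5 SD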
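Material – MrgX1-expressing HEK293 cells · Input – 15,000 cells seeded per well · Dosing – compound as first of three additions · Times – overnight seeding, then 1 h dark dye loading · Measured by – kinetic Fluo-4 NW fluorescence of intracellular calcium · Read-out – B-scored fluorescence response ratio · Benchmarks – positive and negative control wells on each plate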
RGS4 pot – RGS4 potentiation or activation; HEK293 M3R/inducible RGS4, carbachol calcium flux Fluo4; stronger effect = lower value; hit rate 0.92% among 310,000; B-score at 10 µM; AID 463111;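 active means B-score of the integrated calcium signal more than 4 SD below the library mean, with starting fluorescence not abnormally high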;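 further: negative B-score means reduced calcium response which marks RGS4 activation or potentiation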
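Also added: carbachol at ECmax as muscarinic agonist stimulus; Assay system: HEK293 cells with stable M3R and inducible RGS4; Timing: overnight RGS4 induction, 30 min dye load 37 °C, 20 min compound RT; Measured by: Fluo4-AM (2 µM) calcium-flux fluorescence, kinetic read.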
MrgX1 ag reconf – human MrgX1 agonism, re-confirmation screen | hit rate 78% among 600 | shares compounds with MrgX1 agonist | MrgX1-HEK293, Fluo-4 calcium fluorescence, FDSS | activation, % at 10 µM;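 active means calcium signal rise, corrected for plate position, at least 3 library SD high, with starting brightness within 5 such deviations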
HEK293 Ca flux – activity in parental HEK293 cells lacking MrgX1 | hit rate 2% among 4,000 | shares compounds with MrgX1 antagonist | AID 624111 | fluorescence ratio F(max-min)/F0 at 10 µM | Fluo-4 calcium fluorescence, FDSS;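 active means duplicate-averaged calcium fluorescence ratio at least three times the standard deviation of buffer wells, a nonspecific response in parental cells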
HEK293 Ca counter – MrgX1 allosteric activator counter-screen hit in parental HEK293 cells; shares compounds with MrgX1 antagonist; parental HEK293 calcium flux, Fluo-4 fluorescence ratio; stronger effect = higher value; fluorescence ratio F(max-min)/F0 at 10 µM; hit rate 0.4% among 4,000;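 active means calcium fluorescence ratio, averaged over duplicates, at least 3 SD of the buffer-well ratio, meaning a nonspecific response in receptor-free cells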;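 further: untransfected parental HEK293 lacking MrgX1 used as counterscreen for MrgX1 allosteric activators; fluorescence change taken during the second addition on a kinetic imager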
HEK293 Ca cntr2 – MrgX1 activator counter-screen hit in parental HEK293 cells; shares compounds with MrgX1 antagonist; Fluo-4 calcium fluorescence (FDSS); stronger effect = higher value; fluorescence ratio F(max-min)/F0 at 10 µM; hit rate 8.7% among 4,000; AID 624115;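 active means calcium fluorescence ratio at least three times the spread of buffer wells, meaning a non-specific response in parental cells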
* = called active by the depositor; i = inactive; x = not tested or not shown.

SMILES	MrgX1 antagonist	RGS4 inh	MrgX1 allo act	MrgX1 agonist	RGS4 pot	MrgX1 ag reconf	HEK293 Ca flux	HEK293 Ca counter	HEK293 Ca cntr2
Clc1cccc(CSc2ncn(-c3ccccc3)n2)c1	i	i	i	i	i	x	x	x	x
CCN(CC)C(=O)c1ccc(-c2nnc(OC)c3ccccc23)cc1	i	i	i	i	i	x	x	x	x
CCOc1ccc(N/C(N)=N/c2nc(C)cc(C)n2)cc1	i	i	i	142*	i	434%*	i	i	94*
CCOc1ccc(CNCCN2CCCC2)cc1	i	i	i	i	i	x	x	x	x
CC(NC(=O)COC(=O)C1CSC2(C)CCC(=O)N12)C12CC3CC(CC(C3)C1)C2 (stereo not drawn)	i	i	i	i	i	x	x	x	x
Cc1ccc(C(=O)N2CCC3(CC2)Oc2ccc(F)cc2C(=O)C32CC(c3ccccc3)=NO2)s1 (stereo not drawn)	i	i	i	i	i	x	x	x	x
c1ccc2c(c1)[nH]c1c(N3CCSCC3)ncnc12	i	x	i	32*	x	186%*	i	i	i
C(=C\c1ccc2ccccc2n1)/c1ccccc1	i	i	i	i	i	x	x	x	x
COc1ccc2c(c1)CC/C(=C\Nc1ccc3c(c1)OCO3)C2=O	i	i	i	27*	i	i	i	i	i
O=C(c1ccc(Cl)cc1)N1CCCOC1	i	i	i	50*	i	i	i	i	i
Cc1ccc(SCc2[nH]nc3c2C(c2ccco2)C(C#N)=C(N)O3)cc1 (stereo not drawn)	i	i	i	40*	i	161%*	i	i	i
CCOc1c(Cl)cc(C(=O)Nc2ccccc2C(=O)O)cc1Cl	i	i	i	48*	i	78%*	i	i	i
Cc1ccccc1C(=O)NNC(=S)NC(=O)c1ccccc1	i	i	i	159*	i	756%*	i	i	146*
C/C(=N\Nc1ncnc2sc(C)c(C)c12)c1ccccn1	i	i	i	72*	i	499%*	0.46*	i	101*
CSc1nc(C)cc(OCC(=O)N/N=C/c2ccccc2O)n1	i	i	i	i	i	x	x	x	x
O=C(Nc1nnc(-c2ccccc2Cl)o1)c1nc2ccccc2s1	i	i	i	103*	i	433%*	i	i	84*
CCOC(=O)c1cnn2c(C)cc(-c3ccc(F)cc3)nc12	i	i	i	26*	i	i	i	i	i
Cc1cc(O)c(/C=N/OCc2ccc(Cl)cc2Cl)c(=O)o1	i	i	i	i	i	x	x	x	x
N#Cc1ccc(-c2cccs2)nc1SCc1cccnc1	i	i	i	i	i	x	x	x	x
CCNc1nc(NC(C)C)nc(N(C#N)Cc2ccccc2)n1	i	i	i	42*	i	185%*	i	i	i
O=C1C[C@H]2[C@H](CO)[C@@H](OC(=O)c3ccc(-c4ccccc4)cc3)C[C@H]2O1	i	i	i	i	i	x	x	x	x
Cc1ccccc1OCC(=O)NNC(=S)NC(=O)c1ccco1	i	i	i	71*	i	327%*	i	i	62*
CC1CC2(CCCCC2)N2C(=O)C(=O)c3cccc1c32 (stereo not drawn)	i	i	i	46*	i	196%*	i	i	i
